Values after ≈ are worked out from the molar mass of the structure shown. Active and inactive are the calls of the source. The rule behind the calls is not given here.
Tests used:
Candida albicans [1] = experiment: Antifungal activity against azole-resistant Candida albicans ATCC 90819 after 48 hrs in presence of posaconazole by checkerboard microdilution assay; assay type: functional; conditions: ATCC 90819, 48 h
In short: (§1)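 Checkerboard combinations of the aminoglycoside amphiphile with posaconazole against yeast strains, run in duplicate. Each agent's MIC is taken alone and in combination. The fractional inhibitory concentration index (FICI) is calculated to classify the interaction.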

Candida albicans [2] = experiment: Antifungal activity against azole-susceptible Candida albicans ATCC MYA-2310 after 48 hrs in presence of posaconazole by checkerboard microdilution assay; assay type: functional; conditions: ATCC MYA-2310, 48 h; in short: as §1
Candida albicans [3] = experiment: Antifungal activity against azole-resistant Candida albicans MYA-1237 after 48 hrs in presence of posaconazole by checkerboard microdilution assay; assay type: functional; conditions: MYA-1237, 48 h; in short: as §1
Candida albicans [4] = experiment: Antifungal activity against azole-resistant Candida albicans MYA-1003 after 48 hrs in presence of posaconazole by checkerboard microdilution assay; assay type: functional; conditions: MYA-1003, 48 h; in short: as §1
Candida albicans [5] = experiment: Antifungal activity against azole-resistant Candida albicans ATCC 64124 at sub-MIC measured over 24 hrs by time-kill assay; assay type: functional, organism-based
In short: (§2)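 Time-kill assay on C. albicans ATCC 64124 cultures exposed to test compound at 1/2 MIC, MIC and higher concentrations. Amphotericin B at 1 μg/mL and a no-drug culture serve as controls. CFU are counted at intervals over 24 h.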

Candida albicans [6] = experiment: Antifungal activity against azole-resistant Candida albicans ATCC 64124 at MIC measured after 6 hrs by time-kill assay; assay type: functional; in short: as §2
Candida albicans [7] = experiment: Antifungal activity against azole-resistant Candida albicans ATCC 64124 assessed as cell death after 24 hrs by time-kill assay; assay type: functional, organism-based; in short: as §2
Candida albicans [8] = experiment: Antifungal activity against azole-resistant Candida albicans ATCC 64124 assessed as cell membrane permeabilization at twice the MIC after 1 hr by propidium iodide-staining based fluorescence microscopic analysis (reference value: <2%); assay type: functional
[9] = Hemolytic activity against mouse RBC at 125 ug/ml after 60 mins; assay type: ADME, cell-based, Erythrocyte; conditions: red blood cells, read-out: Activity
A549 = experiment: Cytotoxicity against human A549 cells after 24 hrs by resazurin assay; assay type: cell-based; conditions: Homo sapiens, A549, 24 h
[10] = Cytotoxicity against human BEAS2B cells after 24 hrs by resazurin assay; assay type: cell-based, BEAS-2B; conditions: Homo sapiens, BEAS-2B
Klebsiella pneumoniae = experiment: Antibacterial activity against Klebsiella pneumoniae ATCC 27736 by microdilution method; assay type: functional
In short: (§3)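 Broth microdilution MIC against the named bacterial strain, reported in μg/mL; each determination run at least in duplicate.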

[11] = Activity of AAC(3)-4 (unknown origin) assessed as compound acetylation activity by Ellman's method
Candida albicans [12] = experiment: Antifungal activity against azole-resistant Candida albicans ATCC 64124 assessed as cell membrane permeabilization at 1 times MIC after 1 hr by propidium iodide-staining based fluorescence microscopic analysis (reference value: <2%); assay type: functional
Bacillus subtilis = experiment: Antibacterial activity against Bacillus subtilis 168 by microdilution method; assay type: functional; conditions: subsp. subtilis str. 168; in short: as §3
Staphylococcus aureus [13] = experiment: Antibacterial activity against methicillin-resistant Staphylococcus aureus by microdilution method; assay type: functional
In short: (§4)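 Broth microdilution MIC, in μg/mL, against a panel of Gram-positive and Gram-negative strains. Run at least in duplicate.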

Staphylococcus aureus [14] = experiment: Antibacterial activity against Staphylococcus aureus NRS385 (USA 300) by microdilution method; assay type: functional; in short: as §4
Staphylococcus aureus [15] = experiment: Antibacterial activity against Staphylococcus aureus NRS22 (USA 600) by microdilution method; assay type: functional; in short: as §3
[16] = test system: Staphylococcus epidermidis; experiment: Antibacterial activity against Staphylococcus epidermidis ATCC 12228 by microdilution method; assay type: functional; in short: as §3
Enterococcus = experiment: Antibacterial activity against vancomycin-resistant Enterococcus by microdilution method; assay type: functional; in short: as §4
Acinetobacter baumannii = experiment: Antibacterial activity against Acinetobacter baumannii ATCC 19606 by microdilution method; assay type: functional; in short: as §3
Enterobacter cloacae = experiment: Antibacterial activity against Enterobacter cloacae ATCC 13047 by microdilution method; assay type: functional; in short: as §3
Escherichia coli = experiment: Antibacterial activity against Escherichia coli MC1061 by microdilution method; assay type: functional; in short: as §4
Pseudomonas aeruginosa = experiment: Antibacterial activity against Pseudomonas aeruginosa ATCC 27853 by microdilution method; assay type: functional; in short: as §3
Salmonella enterica = experiment: Antibacterial activity against Salmonella enterica ATCC 14028 by microdilution method; assay type: functional; in short: as §3
[17] = test system: Bacillus subtilis subsp. subtilis str. 168; experiment: Activity of Bacillus subtilis 168 APH(2'')-1a assessed as compound phosphorylation activity by Ellman's method
[18] = Activity of AAC(6')-1e/APH(2'')-1a (unknown origin) assessed as compound acetylation activity by Ellman's method
Serratia marcescens = experiment: Activity of Serratia marcescens AAC(6')-2d assessed as compound acetylation activity by Ellman's method
[19] = test system: Mycobacterium tuberculosis; experiment: Activity of Mycobacterium tuberculosis AAC(2')-1c assessed as compound acetylation activity by Ellman's method
[20] = test system: Mycobacterium tuberculosis; experiment: Activity of Mycobacterium tuberculosis Eis assessed as compound acetylation activity by Ellman's method
Candida albicans [21] = experiment: Antifungal activity against azole-resistant Candida albicans ATCC 10231 after 48 hrs by microbroth dilution method; assay type: functional; conditions: ATCC 10231, 48 h
In short: (§5)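 Yeast MIC by broth microdilution, run in duplicate. The aminoglycoside compounds are read as MIC-0 (complete inhibition). Azoles are read as MIC-2 (50% inhibition).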

Candida albicans [22] = experiment: Antifungal activity against azole-resistant Candida albicans ATCC 64124 after 48 hrs by microbroth dilution method; assay type: functional; conditions: ATCC 64124, 48 h; in short: as §5
Candida albicans [23] = experiment: Antifungal activity against azole-susceptible Candida albicans ATCC MYA-2876 after 48 hrs by microbroth dilution method; assay type: functional; conditions: ATCC MYA-2876, 48 h; in short: as §5
Candida albicans [24] = experiment: Antifungal activity against azole-resistant Candida albicans ATCC 90819 after 48 hrs by microbroth dilution method; assay type: functional; conditions: ATCC 90819, 48 h; in short: as §5
Candida albicans [25] = experiment: Antifungal activity against azole-susceptible Candida albicans ATCC MYA-2310 after 48 hrs by microbroth dilution method; assay type: functional; conditions: ATCC MYA-2310, 48 h; in short: as §5
Candida albicans [26] = experiment: Antifungal activity against azole-resistant Candida albicans MYA-1237 after 48 hrs by microbroth dilution method; assay type: functional; conditions: MYA-1237, 48 h; in short: as §5
Candida albicans [27] = experiment: Antifungal activity against azole-resistant Candida albicans MYA-1003 after 48 hrs by microbroth dilution method; assay type: functional; conditions: MYA-1003, 48 h; in short: as §5
Aspergillus nidulans = experiment: Antifungal activity against Aspergillus nidulans ATCC 38163 after 48 hrs by microbroth dilution method; assay type: functional; conditions: ATCC 38163, 48 h
In short: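 Filamentous fungus MIC by broth microdilution, run in duplicate. All compounds are read as MIC-0 (complete inhibition).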

Candida albicans [28] = experiment: Antifungal activity against azole-resistant Candida albicans ATCC 10231 after 48 hrs in presence of posaconazole by checkerboard microdilution assay; assay type: functional; conditions: ATCC 10231, 48 h; in short: as §1
Candida albicans [29] = experiment: Antifungal activity against azole-resistant Candida albicans ATCC 64124 after 48 hrs in presence of posaconazole by checkerboard microdilution assay; assay type: functional; conditions: ATCC 64124, 48 h; in short: as §1
Candida albicans [30] = experiment: Antifungal activity against azole-susceptible Candida albicans ATCC MYA-2876 after 48 hrs in presence of posaconazole by checkerboard microdilution assay; assay type: functional; conditions: ATCC MYA-2876, 48 h; in short: as §1

Molecule CCCCCCCCCCCCSC[C@@H]1O[C@@H](O[C@@H]2[C@@H](O)[C@H](O[C@@H]3O[C@@H](CN)[C@H](O)[C@@H](O)[C@@H]3N)[C@@H](N)C[C@H]2N)[C@@H](O)[C@H](N)[C@H]1O (stereo in doubt) has an MIC (Candida albicans [1]) of 4 mg/L, an MIC (Candida albicans [2]) of 1 mg/L and an MIC (Candida albicans [3]) of 2 mg/L. For the same molecule, the MIC (Candida albicans [4]) was 2 mg/L, the Activity (Candida albicans [5]) was “Active” and the LCK (Candida albicans [6]) was “>=2”. The Activity (Candida albicans [7]) was “Active”, the Activity (Candida albicans [8]) was 44% and the hemolysis at 1 h, 125 ug/ml [9] was 40%. The IC50 (A549) was > 62.5 mg/L, the IC50 [10] was > 125 mg/L and the MIC (Klebsiella pneumoniae) was > 128 mg/L. The Activity [11] was “inactive”, the Activity (Candida albicans [12]) was 90% and the MIC (Bacillus subtilis) was > 128 mg/L. The MIC (Staphylococcus aureus [13]) was 32 mg/L (≈ 47.9 µM), the MIC (Staphylococcus aureus [14]) was 16 mg/L (≈ 24 µM) and the MIC (Staphylococcus aureus [15]) was 16 mg/L (≈ 24 µM). For the same molecule, the MIC [16] was > 128 mg/L, the MIC (Enterococcus) was 16 mg/L (≈ 24 µM) and the MIC (Acinetobacter baumannii) was > 128 mg/L. The MIC (Enterobacter cloacae) was > 128 mg/L, the MIC (Escherichia coli) was > 128 mg/L and the MIC (Pseudomonas aeruginosa) was 32 mg/L (≈ 47.9 µM). The MIC (Salmonella enterica) was > 128 mg/L, the Activity [17] was “inactive” and the Activity [18] was “inactive”. The Activity (Serratia marcescens) was “inactive”, the Activity [19] was “inactive” and the Activity [20] was “inactive”. It also gave an MIC (Candida albicans [21]) of 31.2 mg/L (≈ 46.7 µM), an MIC (Candida albicans [22]) of 31.2 mg/L (≈ 46.7 µM) and an MIC (Candida albicans [23]) of 31.2 mg/L (≈ 46.7 µM). For the same molecule, the MIC (Candida albicans [24]) was 31.2 mg/L (≈ 46.7 µM), the MIC (Candida albicans [25]) was 7.8 mg/L (≈ 11.7 µM) and the MIC (Candida albicans [26]) was 31.2 mg/L (≈ 46.7 µM). For the same molecule, the MIC (Candida albicans [27]) was 31.2 mg/L (≈ 46.7 µM), the MIC (Aspergillus nidulans) was ≤ 1.95 mg/L and the MIC (Candida albicans [28]) was 8 mg/L. It also gave an MIC (Candida albicans [29]) of 2 mg/L and an MIC (Candida albicans [30]) of 2 mg/L.

Reference: ChEMBL document CHEMBL3739331, “Synthesis and Bioactivities of Kanamycin B-Derived Cationic Amphiphiles” (J Med Chem, 2015)
